The source of these data is ChEMBL document CHEMBL1926556, “Synthesis and biological activities of 2-[(heteroaryl)methyl]imidazolines” (Bioorg Med Chem, 2012).

For data set [1], the system named is Rattus norvegicus. Description: Antihypertensive activity in Wistar rat assessed as inhibition of methoxamine-induced change in blood pressure at 0.1 mg/kg, iv administered 10 mins after methoxamine challenge. In kind it is functional. Put shortly:
(§1)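 Male Wistar rats (200–290 g) anaesthetized with i.p. thiopental 70 mg/kg, maintained by thiopental infusion, 36–37 °C. Carotid catheter for BP/HR, jugular line for infusion. Methoxamine i.v. infusion 10 or 20 µg/kg/min began 10 min before 0.1 mg/kg i.v. bolus. Readout is ΔMAP or ΔHR from time 0. Five to seven rats per group; repeated-measures ANOVA.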

The test system of data set [2] is Rattus norvegicus. Description: Antihypertensive activity in Wistar rat assessed as inhibition of methoxamine-induced change in heart rate at 0.1 mg/kg, iv co-administered with 20 ug/kg/min methoxamine challenge. In kind it is functional, organism-based. Details: dose 0.1 mg/kg. Put shortly:
as §1

Data set [3] has as its system Rattus norvegicus. The data set is described as follows: Toxicity in Sprague-Dawley rat assessed as calm behavior at 10 to 2000 ug/kg, ip measured after 30 mins. In kind it is organism-based. The settings on record: in vivo, 0.5 h.
Data set [4] has as its system Rattus norvegicus. Description: Anxiolytic activity in Sprague-Dawley rat assessed as loss of righting reflex at 500 ug/kg, ip measured after 30 mins. In kind it is functional, organism-based. Put shortly:
(§2)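 Male Sprague–Dawley rats (250–270 g) were handled by the experimenter one day before testing. Compound was dissolved in sterile saline and given i.p. If no loss of righting reflex occurred after 5 min, the dose was repeated, up to 2000 µg/kg cumulative. Animals were watched for righting reflex, locomotion, motor coordination and behaviour. Righting reflex was scored at 30 min.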

In data set [5] the test system is Rattus norvegicus. The data set is described as follows: Antihypertensive activity in Wistar rat assessed as inhibition of methoxamine-induced change in blood pressure at 0.1 mg/kg, iv administered 10 mins after 10 ug/kg/min methoxamine challenge. Details: dose 0.1 mg/kg. It counts as functional, organism-based. In short, it runs like this:
as §1

For data set [6], the system named is Rattus norvegicus. The data set is described as follows: Toxicity in Sprague-Dawley rat assessed as loss of spontaneous locomotory activity at 10 to 2000 ug/kg, ip measured within 5 to 8 mins. In kind it is organism-based. The settings on record: in vivo. Put shortly:
as §2

For data set [7], the system named is Rattus norvegicus. Description: Toxicity in Sprague-Dawley rat assessed as subdued state at 10 to 2000 ug/kg, ip measured after 30 mins. It counts as organism-based. The settings on record: in vivo, 0.5 h. In short, it runs like this: as §2
Data set [8] concerns Rattus norvegicus. Description: Antihypertensive activity in Wistar rat assessed as inhibition of methoxamine-induced change in heart rate at 0.1 mg/kg, iv administered 10 mins after methoxamine challenge. It counts as functional. Put shortly: as §1
The test system of data set [9] is Rattus norvegicus. The data set is described as follows: Anxiolytic activity in Sprague-Dawley rat assessed as loss of righting reflex at 100 ug/kg, ip measured after 30 mins. It counts as functional, organism-based. In short, it runs like this:
as §2

Data set [10] deals with Rattus norvegicus. Description: Toxicity in Sprague-Dawley rat assessed as resistance to handling at 10 to 2000 ug/kg, ip measured after 30 mins. The settings on record: in vivo, 0.5 h. It counts as organism-based. In short, it runs like this: as §2
In data set [11] the test system is Rattus norvegicus. The data set is described as follows: Anxiolytic activity in Sprague-Dawley rat assessed as loss of righting reflex at 2000 ug/kg, ip measured after 30 mins. In kind it is functional, organism-based. In short, it runs like this: as §2
The target of data set [12] is T1, Adrenergic receptor alpha-1 (Rattus norvegicus, UniProt P15823+P23944+P43140).
T1 sequence (P15823 whole entry): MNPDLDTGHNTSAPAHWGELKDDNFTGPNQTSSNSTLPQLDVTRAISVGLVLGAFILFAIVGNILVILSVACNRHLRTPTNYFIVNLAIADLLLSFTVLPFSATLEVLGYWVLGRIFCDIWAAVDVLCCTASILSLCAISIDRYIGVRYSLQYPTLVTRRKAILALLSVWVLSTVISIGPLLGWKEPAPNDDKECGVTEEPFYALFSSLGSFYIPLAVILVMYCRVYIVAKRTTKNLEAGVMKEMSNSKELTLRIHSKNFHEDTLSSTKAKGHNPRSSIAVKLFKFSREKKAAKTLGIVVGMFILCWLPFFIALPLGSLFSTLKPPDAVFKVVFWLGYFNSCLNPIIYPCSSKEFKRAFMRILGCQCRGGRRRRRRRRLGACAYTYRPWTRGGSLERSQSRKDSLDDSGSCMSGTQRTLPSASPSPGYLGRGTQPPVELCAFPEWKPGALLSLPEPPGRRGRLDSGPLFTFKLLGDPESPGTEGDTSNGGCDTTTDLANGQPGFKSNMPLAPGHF
T1 sequence (P23944 whole entry): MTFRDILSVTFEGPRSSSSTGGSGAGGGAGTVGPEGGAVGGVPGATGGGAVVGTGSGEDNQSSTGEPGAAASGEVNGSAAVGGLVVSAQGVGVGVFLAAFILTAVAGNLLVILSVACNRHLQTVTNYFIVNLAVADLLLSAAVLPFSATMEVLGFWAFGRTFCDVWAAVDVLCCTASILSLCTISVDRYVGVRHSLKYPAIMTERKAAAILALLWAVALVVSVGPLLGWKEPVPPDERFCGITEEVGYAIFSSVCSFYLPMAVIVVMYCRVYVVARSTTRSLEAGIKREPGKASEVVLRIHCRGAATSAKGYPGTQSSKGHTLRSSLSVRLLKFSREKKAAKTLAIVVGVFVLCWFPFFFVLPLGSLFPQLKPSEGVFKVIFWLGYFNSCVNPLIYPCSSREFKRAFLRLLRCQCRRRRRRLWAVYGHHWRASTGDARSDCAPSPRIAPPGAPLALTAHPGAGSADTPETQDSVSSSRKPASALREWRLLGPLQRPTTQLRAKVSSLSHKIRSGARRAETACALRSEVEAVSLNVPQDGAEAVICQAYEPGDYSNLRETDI
T1 sequence (P43140 whole entry): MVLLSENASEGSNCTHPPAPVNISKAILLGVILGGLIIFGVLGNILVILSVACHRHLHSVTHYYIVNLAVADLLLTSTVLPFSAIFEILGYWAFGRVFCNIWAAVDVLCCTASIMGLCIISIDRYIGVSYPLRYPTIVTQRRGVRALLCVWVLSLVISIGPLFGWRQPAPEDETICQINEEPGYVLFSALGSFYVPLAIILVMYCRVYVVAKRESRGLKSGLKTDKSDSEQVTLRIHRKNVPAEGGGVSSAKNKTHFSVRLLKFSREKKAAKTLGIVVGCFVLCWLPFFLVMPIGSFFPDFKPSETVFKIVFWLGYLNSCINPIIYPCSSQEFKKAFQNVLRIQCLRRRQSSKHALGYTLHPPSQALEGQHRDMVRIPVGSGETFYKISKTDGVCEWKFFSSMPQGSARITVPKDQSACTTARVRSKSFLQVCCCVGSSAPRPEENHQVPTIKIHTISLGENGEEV
The data set is described as follows: Displacement of [3H]prazosin from adrenoceptor alpha1 in Sprague-Dawley rat brain after 45 mins by scintillation counting. In short, it runs like this: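 Crude P2 membranes from male Sprague–Dawley rat brain (250–280 g), 0.2–0.3 mg protein. Radioligand 1 nM: [3H]2BFI for I2, [3H]prazosin for α1, [3H]RX821002 for α2. Non-specific binding defined by 10 µM BU224 (I2), 10 µM phenylephrine (α1) or 10 µM rauwolscine (α2). 11 concentrations from 0.01 nM to 100 µM, triplicate, 45 min at RT. Filtration and scintillation counting; Ki by Cheng–Prusoff.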
On the technique in general: Displacement assays read how much labelled ligand stays bound in the presence of the test substance.

For data set [13], the system named is Rattus norvegicus. The data set is described as follows: Toxicity in Sprague-Dawley rat assessed as reduced motor co-ordination at 10 to 2000 ug/kg, ip measured within 5 to 8 mins. In kind it is organism-based. The settings on record: in vivo. In short, it runs like this: as §2
In data set [14] the test system is Rattus norvegicus. Description: Anxiolytic activity in Sprague-Dawley rat assessed as loss of righting reflex at 10 ug/kg, ip measured after 30 mins. It counts as functional, organism-based. In short, it runs like this:
as §2

Data set [15] concerns Rattus norvegicus. The data set is described as follows: Anxiolytic activity in Sprague-Dawley rat assessed as loss of righting reflex at 1000 ug/kg, ip measured after 30 mins. In kind it is functional, organism-based. In short, it runs like this:
as §2

Activity calls are given as the source filed them. The calls are words filed in the database; no cut-off is given here.

As a reminder, the Ki is a measure of affinity in units of concentration, obtained from inhibition or displacement. For the compound `Cl.Clc1cccc2cnn(CC3=NCCN3)c12`, the Activity with Rattus norvegicus [1] is recorded as -47.7 mmHg; with Rattus norvegicus [3], “Non-toxic”; in the data set with Rattus norvegicus [6] it was “Toxic”; with Rattus norvegicus [7], “Non-toxic”; with Rattus norvegicus [8] it was -131.8 bpm; in the data set on Rattus norvegicus [10], “Non-toxic”. Moreover, the Activity entry in the data set on Rattus norvegicus [13] is on record as “Toxic”. In addition, the result in the data set on Rattus norvegicus [2], with Rattus norvegicus [11] and in the data set on Rattus norvegicus [15] was Active. The result in the data set with Rattus norvegicus [4], in the data set with Rattus norvegicus [5], in the data set with Rattus norvegicus [9] and in the data set with Rattus norvegicus [14] was inactive. In data set [12], this compound yielded a Ki of 14.1 nM.
Compound `Cl.c1ccc2c(c1)cnn2CC1=NCCN1` came in with a Ki in data set [12] of 272 nM.
The same measure, in the same setting: as for `Cc1cccc2cnn(CC3=NCCN3)c12.Cl`, the figure is 101 nM.
